PAD4 inh: human PAD4 inhibitors, primary screen, biochemical, fluorescence polarization, 1536-well format; 330,000 tested, 0.41% active; recombinant PAD4, RCA probe fluorescence polarization; Protein-arginine deiminase type-4 (Homo sapiens), Q9UM07; inhibition, % at 6.36 µM;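 active means percent inhibition above a cutoff equal to the mean of all tested compounds plus 3 SD, cut at about 15% in these data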
SIAE primary: human SIAE inhibitors, primary screen, biochemical, fluorescence polarization, FP-Rh probe, 1536-well HTS; Sialate O-acetylesterase (Homo sapiens), Q9HAT2; SIAE FP-Rh probe binding; inhibition, % at 9.66 µM; 370,000 tested, 0.69% active; AID 1053197, 2014;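 active means inhibition above a cutoff: mean of compounds within the control limits plus 3 SD of those, cut at about 17% in these data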
Target sequence (Q9HAT2 whole entry, looked up): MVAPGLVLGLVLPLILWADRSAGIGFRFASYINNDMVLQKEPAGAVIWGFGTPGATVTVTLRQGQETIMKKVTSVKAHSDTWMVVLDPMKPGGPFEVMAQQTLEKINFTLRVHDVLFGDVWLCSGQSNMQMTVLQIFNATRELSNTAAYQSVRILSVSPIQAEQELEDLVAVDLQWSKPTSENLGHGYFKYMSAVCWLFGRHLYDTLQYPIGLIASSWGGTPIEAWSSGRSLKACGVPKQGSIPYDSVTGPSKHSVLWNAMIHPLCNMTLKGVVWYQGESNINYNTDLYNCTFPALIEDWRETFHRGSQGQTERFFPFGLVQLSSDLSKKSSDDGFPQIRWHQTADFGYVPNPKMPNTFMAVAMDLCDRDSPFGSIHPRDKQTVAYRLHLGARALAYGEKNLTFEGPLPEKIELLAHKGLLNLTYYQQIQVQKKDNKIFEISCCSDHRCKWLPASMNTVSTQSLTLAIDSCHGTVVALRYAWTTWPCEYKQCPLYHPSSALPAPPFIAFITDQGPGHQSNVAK
GSTO1 counter: inhibitors of recombinant GSTO1, primary screen, counter-screen for RBBP9 inhibitor project, biochemical, fluorescence polarization; Glutathione S-transferase omega-1 (Homo sapiens), P78417; activity-based probe fluorescence polarization; inhibition, % at 5.96 µM; 300,000 tested, 1.1% active;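 active means inhibition above the campaign mean inhibition plus 3 SD, cut at about 35% in these data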
Apaf-1 inh: inhibitors of human Apaf-1 apoptosome, primary screen, biochemical, DEVD-Rh110 fluorescence, uHTS; reconstituted apoptosome caspase-3 activity; 330,000 tested, 0.71% active; inhibition, % at 20 µM; active means inhibition of at least 40% at 20 µM
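Assay system – apoptosome proteins · Medium – Hepes buffer, pH 7.5 · Also added – cytochrome c with DEVD-Rh110 · Timing – 30 min compound preincubation, 50 min activation, room temperature · Detection – Rh110 fluorescence, excitation 480 nm, emission 540 nm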
TCR CD3 inh: inhibitors of human TCR-CD3 interaction, primary screen, biochemical, fluorescence, TAMRA-labeled TCR probe; T-cell receptor (TCR); inhibition, % at 9.4 µM; 360,000 tested, 0.37% active; AID 651800, 2012; in the data active means inhibition above about 19%;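 further: recombinant mutant TCR 2C K166C tagged with TAMRA read by polarization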
TDP2 absorb: human TDP2 enzyme inhibitors, primary screen, biochemical, epi absorbance, recombinant enzyme; Tyrosyl-DNA phosphodiesterase 2 (Homo sapiens), O95551; 370,000 tested, 0.34% active; inhibition, % at 12.8 µM; T5PNP hydrolysis, p-nitrophenol absorbance 415 nm;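 active means inhibition above the mean of all tested compounds plus 3 SD, set per campaign, cut at about 25% in these data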
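Test system: human TDP2 enzyme; Input: 120 nM TDP2 per well; Buffer or medium: Mg2+-containing Tris-HCl buffer, pH 7.5; Reagent: 5 mM T5PNP; Dosing: 12.8 µM single point, 1% DMSO; Incubation: reaction 2 h, 37 °C; Detection: p-Nitrophenol epi absorbance; Read-out: % inhibition relative to enzyme-containing and enzyme-free wells; Replicates: single well per compound.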
Apaf-1 inh conf: Apaf-1 inhibitors, single-dose retest, confirmation, biochemical, fluorescence, DEVD-Rh110, 20 µM | shares compounds with Apaf-1 inh | reconstituted apoptosome, caspase-3 DEVD-Rh110 fluorescence | inhibition, % at 20 µM | 1,800 tested, 25% active;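 active means mean inhibition of at least 40% at 20 µM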
Rh110 interf inh: Rh110 fluorescence interference by putative Apaf-1 inhibitors, confirmation, artefact control for Apaf-1 inhibitor project, biochemical, 20 µM; shares compounds with Apaf-1 inh; quenched caspase reaction; activation (fluorescence interference), % at 20 µM; 1,800 tested, under 10 active; AID 504615, 2011;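 active means signal rise of 40% or more at 20 µM, treated as a fluorescence artifact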
Apaf1 inh interf: fluorescence interference of Apaf-1 inhibitor hits, dose response, artefact control for Apaf-1 inhibitor project; shares compounds with Apaf-1 inh; fluorescence interference counterscreen, Apaf-1 assay format; IC50, µM; 460 tested, under 10 active; call rule not given here
Each line names hits and unclear results; the compound was inactive in the other large screens (follow-up assays come after a bar, where shown); ! = not confirmed by another sample. This is a sample that favours compounds with a hit; in the whole collection about 2.4% have one here.

O=C(NN1C(=O)/C(=C/c2ccc(O)c([N+](=O)[O-])c2)SC1=S)c1ccccc1Cl	none
Cc1cc(C)c(S(=O)(=O)/N=C2\C=C(NS(=O)(=O)c3ccccc3)C(=O)c3ccccc32)c(C)c1	GSTO1 counter 60, Apaf-1 inh 64 | Apaf-1 inh conf 48 | Rh110 interf inh inactive | Apaf1 inh interf inactive
COc1ccc(/C=N\NC(=O)Cc2cccn2C)cc1OCc1ccccc1	none (no result: PAD4 inh, GSTO1 counter, Apaf-1 inh, TCR CD3 inh)
O=C1C(NS(=O)(=O)c2cccs2)=C(N2CCN(c3ccccc3)CC2)C(=O)c2ccccc21	Apaf-1 inh 41 | Apaf-1 inh conf inactive | Rh110 interf inh inactive
O=C(COc1ccc(C2SCCS2)cc1)Nc1ccc(Cl)cc1	none
CN(CC(=O)Nc1ccc(Cl)c(C(F)(F)F)c1)C(=O)CC1Sc2ccccc2NC1=O (stereo not drawn)	Apaf-1 inh 51 | Apaf-1 inh conf 47 | Rh110 interf inh inactive | Apaf1 inh interf inactive
CN1CCCC1CCNc1ccc2sc3ccccc3c(=O)c2c1 (stereo not drawn)	Apaf-1 inh 44 | Apaf-1 inh conf inactive | Rh110 interf inh inactive
Cc1ccc(SCC(=O)OCC(=O)NCC2CCCCC2)cc1C	none
CC(C)(C)NC(=O)C(=O)NNC(=O)C12CC3CC(CC(C3)C1)C2	none
CCN(CC(=O)NCc1ccc(Cl)cc1)C(=O)CCC(=O)c1ccc(C)cc1	none
O=C(CCn1nnc2ccccc21)N1CCN(c2ccccc2)CC1	none
Cn1c(CNc2ccc(Cl)cc2)nc2ccccc21	none
N#CC1=C(N)Oc2n[nH]c(-c3ccc(F)cc3)c2C1c1cccnc1 (stereo not drawn)	none (no result: PAD4 inh, GSTO1 counter)
COc1cccc(/C=N/NC(=O)C[n+]2ccccc2)c1O	none
COc1ccccc1N1C(=O)N(C(C)=O)C2C1Nc1ccccc1N2C (stereo not drawn)	Apaf-1 inh 83 | Apaf-1 inh conf inactive | Rh110 interf inh inactive
COc1cc(/C=C/c2cc[n+](C)cc2)ccc1OCC(=O)Nc1ccc(Cl)c(Cl)c1	Apaf-1 inh 73 | Apaf-1 inh conf 46 | Rh110 interf inh inactive | Apaf1 inh interf inactive
CCN(CC)CCOc1ccc(/C(=C(/Cl)c2ccccc2)c2ccccc2)cc1	Apaf-1 inh 64.9 | Apaf-1 inh conf inactive | Rh110 interf inh inactive
Cc1cc(C(=O)N/N=C2\CC(=O)c3ccccc32)c(C)n1-c1ccc(F)cc1	GSTO1 counter 55, Apaf-1 inh 69 | Apaf-1 inh conf inactive | Rh110 interf inh inactive
O=C(NCc1ccccc1F)C1CCN(C(=O)c2sccc2-n2cccc2)CC1	none
CC(C)Cn1c(N)c(C(=O)COC(=O)C2CCCCC2)c(=O)n(C)c1=O	Apaf-1 inh 42.7 | Apaf-1 inh conf inactive | Rh110 interf inh inactive
CCOc1cc(CNc2ccc(N3CCCCC3)cc2)cc(Br)c1OCC(=O)NC(C)(C)C	Apaf-1 inh 44 | Apaf-1 inh conf inactive | Rh110 interf inh inactive
CN1CCN(c2ccc(NC(=O)c3cc(S(N)(=O)=O)ccc3N3CCOCC3)cc2)CC1	Apaf-1 inh 40 (no result: GSTO1 counter) | Apaf-1 inh conf inactive | Rh110 interf inh inactive
COc1ccc(OC)c(S(=O)(=O)Nc2cc3c4c(c2)CCN4C(=O)CC3)c1	none

Source: PubChem
